Consider two molecules from ChEMBL document CHEMBL5154645, “Potent Anti-SARS-CoV-2 Activity by the Natural Product Gallinamide A and Analogues via Inhibition of Cathepsin L” (J Med Chem, 2022).

Molecules are shown by their SMILES. pEC50, pIC50, pKi: −log10 of the molar value.

Cathepsin S, sequence (P25774 whole entry): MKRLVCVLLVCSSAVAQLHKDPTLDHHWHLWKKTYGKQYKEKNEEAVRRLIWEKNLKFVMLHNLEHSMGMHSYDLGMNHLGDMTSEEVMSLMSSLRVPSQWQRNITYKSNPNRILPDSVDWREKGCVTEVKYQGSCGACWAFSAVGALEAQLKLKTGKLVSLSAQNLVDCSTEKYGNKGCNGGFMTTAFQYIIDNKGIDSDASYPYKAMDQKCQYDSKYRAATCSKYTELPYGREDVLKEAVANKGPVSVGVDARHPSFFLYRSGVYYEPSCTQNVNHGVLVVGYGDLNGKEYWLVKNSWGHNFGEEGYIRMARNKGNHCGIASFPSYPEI

For the first series, the target named is T1, Procathepsin L (Homo sapiens, UniProt P07711). Nature of the series: Inhibition of human recombinant Cathepsin L assessed as ratio of Kinact/Kiapp using Z-FR-AMC as substrate inubated for 30 mins by fluorometric assay.
T1 sequence (P07711 114-333 limits assumed): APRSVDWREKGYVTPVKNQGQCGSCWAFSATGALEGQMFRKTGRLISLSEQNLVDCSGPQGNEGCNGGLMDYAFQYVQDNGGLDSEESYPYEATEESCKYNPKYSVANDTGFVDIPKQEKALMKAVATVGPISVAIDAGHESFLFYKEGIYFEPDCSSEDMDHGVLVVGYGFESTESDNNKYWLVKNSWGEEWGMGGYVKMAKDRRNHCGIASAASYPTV
Details: not given
On to `COC1=CC(=O)N(C(=O)/C=C/[C@H](C)NC(=O)[C@H](CC(C)C)NC(=O)[C@H](CC(C)C)NC(=O)C2CCN(C)CC2)[C@H]1Cc1c[nH]c2ccccc12`, for which the Ratio was 2.9 10^5/s/M.

A further series addresses T2, Cathepsin B (Homo sapiens, UniProt P07858). Nature of the series: Inhibition of human recombinant Cathepsin B assessed as ratio of Kinact/Kiapp using Z-FR-AMC as substrate inubated for 30 mins by fluorometric assay.
Details: not given
A digest of the protocol:
(§1)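 Human CatL, human CatB or mouse CatL at 1 nM, at 25 °C in pH 5.5 Na acetate/DTT/EDTA/NaCl buffer. Reactions held 40 μM Z-FR-AMC and 555.56 to 0.01 nM compound, in quadruplicate. Product formation was measured at 6 min intervals for 1 h and normalized to DMSO wells. kobs came from inactivation curves. kinact and KIapp were obtained by nonlinear regression of kobs = kinact[I]/(KIapp + [I]); their ratio was then calculated.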
For the molecule `COC1=CC(=O)N(C(=O)/C=C/[C@H](C)NC(=O)[C@H](CC(C)C)NC(=O)[C@H](CC(C)C)NC(=O)C2CCN(C)CC2)[C@H]1Cc1c[nH]c2ccccc12`, the Ratio was 1.99 10^4/s/M.

In a further series the target is T3, Procathepsin L (Mus musculus) (UniProt P06797).
T3 sequence (whole entry): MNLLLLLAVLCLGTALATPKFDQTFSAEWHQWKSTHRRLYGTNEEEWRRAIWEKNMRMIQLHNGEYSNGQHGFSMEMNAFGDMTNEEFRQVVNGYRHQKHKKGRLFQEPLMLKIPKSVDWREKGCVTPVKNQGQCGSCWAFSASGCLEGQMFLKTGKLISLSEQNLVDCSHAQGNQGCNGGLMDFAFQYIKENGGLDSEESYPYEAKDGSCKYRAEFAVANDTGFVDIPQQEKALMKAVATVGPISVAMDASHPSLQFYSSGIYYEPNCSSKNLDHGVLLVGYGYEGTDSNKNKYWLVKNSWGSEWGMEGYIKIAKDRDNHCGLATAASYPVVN
Put plainly: Inhibition of mouse Cathepsin L assessed as ratio of Kinact/Kiapp using Z-FR-AMC as substrate inubated for 30 mins by fluorometric assay.
Details: not given
The gist of the method: as §1
`COC1=CC(=O)N(C(=O)/C=C/[C@H](C)NC(=O)[C@H](CC(C)C)NC(=O)[C@H](CC(C)C)NC(=O)C2CCN(C)CC2)[C@H]1Cc1c[nH]c2ccccc12`: the Ratio was 8.06 10^5/s/M.

The next series deals with T1, Procathepsin L. Put plainly: Inhibition of human recombinant Cathepsin L assessed enzyme activity using Z-FR-AMC as substrate at 416 nM incubated for 30 mins by fluorometric assay.
Details: not given
The gist of the method:
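Recombinant human CatL at 50 pM was incubated with 416 nM compound for […] at 25 °C in 50 mM Na acetate pH 5.5, 5 mM DTT, 0.01% BSA, 1 mM EDTA. An equal volume of 5 μM Z-FR-AMC was then added. Fluorescence was read at 360/460 nm in triplicate wells and normalized to DMSO vehicle wells.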
Regarding `COC1=CC(=O)N(C(=O)/C=C/[C@H](C)NC(=O)[C@H](CC(C)C)NC(=O)[C@H](Cc2ccccc2)NC(=O)[C@H](CC(C)C)N(C)C)[C@H]1Cc1c[nH]c2ccccc12`, the inhibition – broadly, the percentage by which the read-out fell short of the control – was 90%.

The next series has as its target T2, Cathepsin B. Nature of the series: Inhibition of human recombinant Cathepsin B assessed as Kinact using Z-FR-AMC as substrate inubated for 30 mins by fluorometric assay.
Details: not given
As to `COC1=CC(=O)N(C(=O)/C=C/[C@H](C)NC(=O)[C@H](CC(C)C)NC(=O)[C@H](CC(C)C)NC(=O)C2CCN(C)CC2)[C@H]1Cc1c[nH]c2ccccc12`, the Kinact was 1.7 10^-2/s.

In the next series the test system is SARS-CoV-2. Nature of the series: Antiviral activity against SARS-CoV-2 infected in African green monkey Vero E6 cells assessed as inhibition of viral infection pre incubated for 30 minutes followed by viral infection and measured after 72 hrs by Nucblue dye based fluorometric analysis. It counts as functional, organism-based. Conditions: Severe acute respiratory syndrome coronavirus 2, Vero C1008.
Turning to `COC1=CC(=O)N(C(=O)/C=C/[C@H](C)NC(=O)[C@H](CC(C)C)NC(=O)[C@H](CC(C)C)NC(=O)C2CCN(C)CC2)[C@H]1Cc1c[nH]c2ccccc12`, the pEC50 (as a rule, the EC50 on a negative log10 scale, so that one unit is a factor of ten) is less than 5.30.

In the next series the target is T4, Procathepsin L (Mus musculus, UniProt P06797).
T4 sequence (P06797 whole entry): T3 sequence (whole entry)
Put plainly: Inhibition of mouse Cathepsin L assessed as Apparent inhibition constant using Z-FR-AMC as substrate inubated for 30 mins by fluorometric assay. Conditions: read-out: Ki(app). A digest of the protocol:
as §1
With `COC1=CC(=O)N(C(=O)/C=C/[C@H](C)NC(=O)[C@H](CC(C)C)NC(=O)[C@H](CC(C)C)NC(=O)C2CCN(C)CC2)[C@H]1Cc1c[nH]c2ccccc12`, the pKi (in general, the negative decadic logarithm of the Ki, by convention in mol/L) is 8.40.

Another series has as its target T5, Cathepsin K (Homo sapiens, UniProt P43235).
T5 sequence (P43235 whole entry): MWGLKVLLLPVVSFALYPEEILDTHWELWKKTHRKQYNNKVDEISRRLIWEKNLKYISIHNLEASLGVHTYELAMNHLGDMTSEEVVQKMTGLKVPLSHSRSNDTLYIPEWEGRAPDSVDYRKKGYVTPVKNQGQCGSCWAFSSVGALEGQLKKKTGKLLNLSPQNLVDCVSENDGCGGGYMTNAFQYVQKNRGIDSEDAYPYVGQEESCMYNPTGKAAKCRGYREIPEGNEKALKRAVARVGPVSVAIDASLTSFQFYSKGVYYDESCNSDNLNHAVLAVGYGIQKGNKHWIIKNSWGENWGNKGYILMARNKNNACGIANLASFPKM
Put plainly: Inhibition of human recombinant Cathepsin K assessed remaining activity using Z-FR-AMC as substrate incubated for 30 mins by fluorometric assay.
Details: not given
A digest of the protocol:
(§2)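 Recombinant human cathepsins: L, B, V and K at 1.11 nM, S at 4.44 nM. Each was preincubated 30 min at 25 °C with 3333 to 0.006 nM compound. Z-FR-AMC was added at 40 μM final. AMC release rate over 0–30 min was compared with DMSO (ex/em 360/460). IC50 from four technical replicates.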
For the molecule `COC1=CC(=O)N(C(=O)/C=C/[C@H](C)NC(=O)[C@H](CC(C)C)NC(=O)[C@H](CC(C)C)NC(=O)C2CCN(C)CC2)[C@H]1Cc1c[nH]c2ccccc12`, the pIC50 (usually the IC50 on a negative log10 scale, so that one unit is a factor of ten) is 7.75.

The target in a further series is T1, Procathepsin L. Nature of the series: Inhibition of human recombinant Cathepsin L assessed as Kinact using Z-FR-AMC as substrate inubated for 30 mins by fluorometric assay.
Details: not given
A digest of the protocol:
as §1
Consider `COC1=CC(=O)N(C(=O)/C=C/[C@H](C)NC(=O)[C@H](CC(C)C)NC(=O)[C@H](CC(C)C)NC(=O)C2CCN(C)CC2)[C@H]1Cc1c[nH]c2ccccc12`, for which the Kinact was 8.34 10^-3/s.

In a further series the target is T6, Cathepsin L2 (Homo sapiens, UniProt O60911).
T6 sequence (O60911 whole entry): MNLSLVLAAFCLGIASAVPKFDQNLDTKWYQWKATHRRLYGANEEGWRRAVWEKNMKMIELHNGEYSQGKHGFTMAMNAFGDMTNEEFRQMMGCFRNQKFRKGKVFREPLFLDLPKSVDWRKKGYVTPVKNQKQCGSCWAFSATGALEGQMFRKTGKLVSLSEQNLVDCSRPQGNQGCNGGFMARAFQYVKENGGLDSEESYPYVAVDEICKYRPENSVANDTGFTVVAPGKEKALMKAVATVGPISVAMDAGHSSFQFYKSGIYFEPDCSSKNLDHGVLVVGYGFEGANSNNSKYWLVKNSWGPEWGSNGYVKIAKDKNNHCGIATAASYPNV
Nature of the series: Inhibition of human recombinant Cathepsin V assessed remaining activity using Z-FR-AMC as substrate incubated for 30 mins by fluorometric assay.
Details: not given
The gist of the method:
as §2
Take `COC1=CC(=O)N(C(=O)/C=C/[C@H](C)NC(=O)[C@H](CC(C)C)NC(=O)[C@H](CC(C)C)NC(=O)C2CCN(C)CC2)[C@H]1Cc1c[nH]c2ccccc12`: the pIC50 was 7.20.

The next series concerns the target T3, Procathepsin L (Mus musculus). Nature of the series: Inhibition of mouse Cathepsin L assessed as Kinact using Z-FR-AMC as substrate inubated for 30 mins by fluorometric assay.
Details: not given
The gist of the method:
as §1
Take `COC1=CC(=O)N(C(=O)/C=C/[C@H](C)NC(=O)[C@H](CC(C)C)NC(=O)[C@H](CC(C)C)NC(=O)C2CCN(C)CC2)[C@H]1Cc1c[nH]c2ccccc12`: the Kinact is 3.19 10^-3/s.

Another series has as its target T2, Cathepsin B. Put plainly: Inhibition of human recombinant Cathepsin B assessed as Apparent inhibition constant using Z-FR-AMC as substrate inubated for 30 mins by fluorometric assay. The settings on record: read-out: Ki(app). A digest of the protocol: as §1
Regarding `COC1=CC(=O)N(C(=O)/C=C/[C@H](C)NC(=O)[C@H](CC(C)C)NC(=O)[C@H](CC(C)C)NC(=O)C2CCN(C)CC2)[C@H]1Cc1c[nH]c2ccccc12`, the pKi was 6.07.

Another series has as its system Vero C1008. Put plainly: Cytotoxicity against cells African green monkey Vero E6 cells incubated for 24 to 72 hrs by alamar blue assay. It counts as toxicity, cell-based. Conditions: chlorocebus sabaeus, time 24-72 hrs. A digest of the protocol:
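VeroE6 cells in DMEM with 10% FCS were seeded at 5 × 10^4 per well. After adherence, cells were given varying compound concentrations for 24 or 72 h at 37 °C, 5% CO2. Alamar Blue HS was added for a further 2–4 h. Viability was read as fluorescence at ex/em 560/590 nm.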
(Alamar Blue is a resazurin reagent that responds to reducing activity.)
Regarding `COC1=CC(=O)N(C(=O)/C=C/[C@H](C)NC(=O)[C@H](CC(C)C)NC(=O)[C@H](CC(C)C)NC(=O)C2CCN(C)CC2)[C@H]1Cc1c[nH]c2ccccc12`, the 50% cytotoxic concentration (CC50) (in general, the concentration at which the toxic effect on the cells reaches its halfway point) is more than 100000 nM.

The target in another series is T2, Cathepsin B. Put plainly: Inhibition of human recombinant Cathepsin B assessed remaining activity using Z-FR-AMC as substrate incubated for 30 mins by fluorometric assay.
Details: not given
A digest of the protocol:
as §2
As for `COC1=CC(=O)N(C(=O)/C=C/[C@H](C)NC(=O)[C@H](CC(C)C)NC(=O)[C@H](CC(C)C)NC(=O)C2CCN(C)CC2)[C@H]1Cc1c[nH]c2ccccc12`, the pIC50 is 9.38.

Another series concerns the target Cathepsin S (Homo sapiens, UniProt P25774). Put plainly: Inhibition of human recombinant Cathepsin S assessed remaining activity using Z-FR-AMC as substrate incubated for 30 mins by fluorometric assay.
Details: not given
The gist of the method: as §2
In the case of `COC1=CC(=O)N(C(=O)/C=C/[C@H](C)NC(=O)[C@H](CC(C)C)NC(=O)[C@H](CC(C)C)NC(=O)C2CCN(C)CC2)[C@H]1Cc1c[nH]c2ccccc12`, the pIC50 is 10.83.
